{
  "source": "ChEMBL document CHEMBL1131455",
  "about": "“5-HT3 antagonists derived from aminopyridazine-type muscarinic M1 agonists” (J Med Chem, 1998)",
  "key": {"[1]": {"target": "T1, Serotonin 3 (5-HT3) receptor (Rattus norvegicus, UniProt P35563+Q9JJ16)", "T1 sequence (P35563 whole entry)": "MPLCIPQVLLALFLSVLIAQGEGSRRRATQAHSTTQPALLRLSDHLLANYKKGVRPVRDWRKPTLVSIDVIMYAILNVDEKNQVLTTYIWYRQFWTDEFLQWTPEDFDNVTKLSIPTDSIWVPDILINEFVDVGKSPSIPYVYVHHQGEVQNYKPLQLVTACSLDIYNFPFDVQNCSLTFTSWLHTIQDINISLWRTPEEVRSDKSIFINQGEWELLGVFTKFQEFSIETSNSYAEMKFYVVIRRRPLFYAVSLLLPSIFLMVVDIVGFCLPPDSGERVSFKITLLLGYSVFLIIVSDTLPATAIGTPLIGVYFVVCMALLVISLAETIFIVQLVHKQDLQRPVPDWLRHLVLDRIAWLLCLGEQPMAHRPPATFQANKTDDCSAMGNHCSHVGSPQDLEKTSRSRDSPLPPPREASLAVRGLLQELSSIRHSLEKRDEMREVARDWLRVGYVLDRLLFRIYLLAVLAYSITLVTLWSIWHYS", "T1 sequence (Q9JJ16 whole entry)": "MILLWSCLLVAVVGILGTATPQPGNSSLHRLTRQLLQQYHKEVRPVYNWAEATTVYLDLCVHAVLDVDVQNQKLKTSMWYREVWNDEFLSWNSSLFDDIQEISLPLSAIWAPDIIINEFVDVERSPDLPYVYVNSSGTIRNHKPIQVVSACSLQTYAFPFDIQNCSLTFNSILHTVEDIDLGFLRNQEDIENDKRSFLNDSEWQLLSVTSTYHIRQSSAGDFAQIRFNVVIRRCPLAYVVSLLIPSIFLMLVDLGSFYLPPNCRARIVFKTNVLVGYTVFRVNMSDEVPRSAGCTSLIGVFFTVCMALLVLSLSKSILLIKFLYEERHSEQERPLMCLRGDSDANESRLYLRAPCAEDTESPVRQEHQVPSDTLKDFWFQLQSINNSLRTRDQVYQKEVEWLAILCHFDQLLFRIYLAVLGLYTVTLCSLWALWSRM", "test": "Compound was evaluated for its binding affinity for 5-hydroxytryptamine 3 receptor by measuring displacement [3H]GR-65630 in rat cerebral cortex.", "assay_type": "tissue-based"}, "[2]": {"target": "Serotonin (5-HT) receptor", "test": "Potency was evaluated on rabbit heart serotonergic receptors", "set-up": "species or system Oryctolagus cuniculus"}, "[3]": {"target": "T2, Muscarinic acetylcholine receptor M1 (Rattus norvegicus, UniProt P08482)", "T2 sequence (P08482 whole entry)": "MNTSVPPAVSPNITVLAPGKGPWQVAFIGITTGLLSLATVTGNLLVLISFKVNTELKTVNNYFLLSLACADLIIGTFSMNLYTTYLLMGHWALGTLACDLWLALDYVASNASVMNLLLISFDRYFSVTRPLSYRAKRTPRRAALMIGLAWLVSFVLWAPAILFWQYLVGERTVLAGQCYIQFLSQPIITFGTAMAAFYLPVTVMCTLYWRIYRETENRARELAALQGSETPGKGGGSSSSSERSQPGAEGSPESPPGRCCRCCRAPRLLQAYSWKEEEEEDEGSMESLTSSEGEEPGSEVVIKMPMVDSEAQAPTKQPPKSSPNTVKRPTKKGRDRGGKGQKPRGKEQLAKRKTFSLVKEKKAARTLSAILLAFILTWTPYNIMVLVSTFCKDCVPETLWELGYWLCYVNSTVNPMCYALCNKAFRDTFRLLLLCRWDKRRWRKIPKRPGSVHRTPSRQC", "test": "Compound was evaluated for its binding affinity for Muscarinic acetylcholine receptor M1 by measuring displacement of [3H]- pirenzepine from rat hippocampus", "assay_type": "tissue-based", "outline": "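Adult rat hippocampus homogenized 1:200 w/v in 50 mM Na/K phosphate pH 7.4 with 1 mM EDTA and 0.1 mM PMSF. 0.5 mg tissue competed against [3H]pirenzepine (0.7-1 nM) for 2 h 30 min at 25 °C. Bound separated by filtration on 0.3% polyethylenimine-treated GF/C filters. Atropine defined nonspecific binding.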"}, "[4]": {"target": "T1, Serotonin 3 (5-HT3) receptor", "test": "Compound was evaluated for its binding affinity for 5-hydroxytryptamine 3 receptor by measuring displacement of [3H]granisetron from rat cerebral cortex", "assay_type": "tissue-based", "outline": "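Male Sprague-Dawley rat cerebral cortex homogenized in cold 50 mM HEPES pH 7.5, then washed three times by centrifugation (48000g, 4 °C); roughly 2.5 mg protein/mL. […] Filters were presoaked 2 h in 0.3% polyethylenimine. Nonspecific binding defined with 100 nM zacopride; bound counted by liquid scintillation.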"}, "[5]": {"target": "T3, Muscarinic acetylcholine receptor M2 (Rattus norvegicus, UniProt P10980)", "T3 sequence (P10980 whole entry)": "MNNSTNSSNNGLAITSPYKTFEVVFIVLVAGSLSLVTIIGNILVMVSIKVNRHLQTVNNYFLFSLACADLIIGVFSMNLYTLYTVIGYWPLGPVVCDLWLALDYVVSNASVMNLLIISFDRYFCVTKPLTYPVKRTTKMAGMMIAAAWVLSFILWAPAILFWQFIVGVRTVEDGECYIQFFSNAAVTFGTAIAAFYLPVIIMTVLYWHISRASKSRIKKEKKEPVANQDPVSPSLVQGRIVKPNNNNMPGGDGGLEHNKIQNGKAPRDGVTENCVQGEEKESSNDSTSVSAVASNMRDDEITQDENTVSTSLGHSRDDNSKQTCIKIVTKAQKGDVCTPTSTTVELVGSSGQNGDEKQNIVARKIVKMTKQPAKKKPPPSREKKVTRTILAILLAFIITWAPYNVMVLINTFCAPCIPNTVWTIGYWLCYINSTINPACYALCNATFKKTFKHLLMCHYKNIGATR", "test": "Compound was evaluated for its binding affinity for Muscarinic acetylcholine receptor M2 by measuring displacement of [3H]- NMS ligand from rat cardiac cells.", "outline": "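Adult rat cardiac cells homogenized 1:200 w/v in 50 mM sodium phosphate pH 7.4. Competition run with 0.2 nM [3H]NMS, 0.5 mg tissue and varying unlabeled ligand concentrations for 1 h at 37 °C. Bound separated by GF/C filtration. Atropine used for nonspecific binding.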"}, "[6]": {"target": "T1, Serotonin 3 (5-HT3) receptor", "test": "Compound was evaluated for its binding affinity for 5-hydroxytryptamine 3 receptor by measuring displacement [3H]GR-65630 in rat cerebral cortex", "assay_type": "tissue-based"}},
  "data": [
    {"smiles": "Cn1cc(-c2noc(C3CN4CCC3CC4)n2)c2ccccc21", "note": "(configuration not stated)", "values": [
      {"measurement": "IC50", "setting": "[1]", "result": 0.0014, "unit": "µM"}
    ]},
    {"smiles": "O=C(OC1C2CC3CC1N2CC3=O)c1c[nH]c2ccccc12", "note": "(configuration not stated)", "values": [
      {"measurement": "pA2", "setting": "[2]", "result": 9.8}
    ]},
    {"smiles": "CN1CCN(c2cc(-c3ccccc3)cnn2)CC1", "values": [
      {"measurement": "Ki", "setting": "[3]", "result": 62, "unit": "µM"},
      {"measurement": "IC50", "setting": "[4]", "result": 0.036, "unit": "µM"},
      {"measurement": "Ki", "setting": "[5]", "result": 80, "unit": "µM"}
    ]},
    {"smiles": "CN1CCN(c2nnc(-c3ccccc3)c3ccccc23)CC1", "values": [
      {"measurement": "Ki", "setting": "[3]", "result": 13, "unit": "µM"},
      {"measurement": "IC50", "setting": "[4]", "result": 0.37, "unit": "µM"},
      {"measurement": "Ki", "setting": "[5]", "result": 116, "unit": "µM"}
    ]},
    {"smiles": "CN1CCN(c2ccc(-c3ccccc3)nn2)CC1", "values": [
      {"measurement": "Ki", "setting": "[3]", "result": 15.6, "unit": "µM"},
      {"measurement": "IC50", "setting": "[4]", "result": 0.425, "unit": "µM"},
      {"measurement": "Ki", "setting": "[5]", "result": 71, "unit": "µM"}
    ]},
    {"smiles": "CN1CCN(c2nncc3ccccc23)CC1", "values": [
      {"measurement": "Ki", "setting": "[3]", "result": 10, "unit": "µM"},
      {"measurement": "IC50", "setting": "[4]", "result": 0.01, "unit": "µM"},
      {"measurement": "Ki", "setting": "[5]", "result": 38, "unit": "µM"}
    ]},
    {"smiles": "CN1[C@@H]2CC[C@H]1C[C@@H](OC(=O)c1cc(Cl)cc(Cl)c1)C2", "note": "[BEMESETRON]", "values": [
      {"measurement": "Ki", "setting": "[6]", "result": 0.054, "unit": "µM"}
    ]},
    {"smiles": "CCN(CC)CCNC(=O)c1cc(Cl)c(N)cc1OC", "note": "[METOCLOPRAMIDE]", "values": [
      {"measurement": "Ki", "setting": "[6]", "result": 0.348, "unit": "µM"}
    ]},
    {"smiles": "CN1[C@@H]2CC[C@H]1C[C@@H](OC(=O)c1c[nH]c3ccccc13)C2", "note": "[TROPISETRON]", "values": [
      {"measurement": "Ki", "setting": "[6]", "result": 0.0032, "unit": "µM"}
    ]}
  ]
}
